Compound activity as filed in PubChem BioAssay.
A selection: hits, their analogues and other compounds. The true share with any hit is near 1.8%.
Fam108B counter – counter-screen for RBBP9 inhibitors: inhibitors of mouse Fam108B. recombinant Fam108B, FP-Rh probe fluorescence polarization. inhibition, % at 9.51 µM. actives 0.33% (n = 300,000). AID 1947;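 active means inhibition above the screen mean inhibition plus 3 SD, computed separately per campaign, cut at about 18% in these data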;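 further: inhibitors lower polarization as less probe binds the enzyme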
HTRA1 inhibitor – blocks human HTRA1 serine peptidase; Q92743; recombinant HTRA1, FP-rhodamine activity-based probe, fluorescence polarization; inhibition, % at 5.96 µM; actives 0.5% (n = 340,000); AID 504803; in the data active means inhibition above about 36%
SIAE inh – human SIAE inhibition, primary screen | actives 0.69% (n = 370,000) | SIAE FP-Rh probe binding, fluorescence polarization | AID 1053197 | inhibition, % at 9.66 µM | Q9HAT2;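 active means inhibition above a cutoff: mean of compounds within the control limits plus 3 SD of those, cut at about 17% in these data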
ABHD4 inh – inhibits mouse alpha/beta hydrolase domain 4. Q8VD66. purified mABHD4, FP-Rh probe fluorescence polarization. inhibition, % at 8.92 µM. actives 0.54% (n = 370,000). AID 720543;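 active means inhibition exceeding the mean over every tested compound plus 3 SD, cut at about 30% in these data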
Target sequence (Q8VD66 whole entry, looked up, the tested form may be a part): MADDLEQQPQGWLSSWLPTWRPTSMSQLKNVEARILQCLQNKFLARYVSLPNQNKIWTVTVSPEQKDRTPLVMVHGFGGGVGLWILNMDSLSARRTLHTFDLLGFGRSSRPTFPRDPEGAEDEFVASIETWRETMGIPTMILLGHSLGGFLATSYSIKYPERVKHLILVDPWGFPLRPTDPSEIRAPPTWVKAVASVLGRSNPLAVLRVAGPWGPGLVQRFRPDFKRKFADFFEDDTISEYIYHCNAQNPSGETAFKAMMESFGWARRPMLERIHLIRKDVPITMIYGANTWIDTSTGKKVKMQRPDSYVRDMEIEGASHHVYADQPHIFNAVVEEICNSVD
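System: mouse ABHD4 enzyme, wild type / Medium: HEPES pH 7.0, NaCl, Pluronic buffer / Reagent: FP-Rh activity-based fluorescent probe / Control set: S159A mutant high control, sample median low control / Detection: fluorescence polarization with parallel and perpendicular emission, 525/598 nm / Schedule: 45 min + 60 min at 25 °C / Compound dosing: 8.92 µM, single dose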
PME-1 primary – PME-1 (human) inhibition; recombinant PME-1, FP-Rh probe fluorescence polarization; inhibition, % at 5.9 µM; actives 0.53% (n = 320,000);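 active means inhibition above the campaign mean of all compounds plus 3 SD, cut at about 26% in these data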;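 further: competitive labeling of PME-1 active site by serine hydrolase directed probe; inhibitors block probe labeling so polarization falls and inhibition rises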
TCR CD3 inh – human TCR-CD3 binding inhibition; actives 0.37% (n = 360,000); inhibition, % at 9.4 µM; TAMRA-labeled TCR probe fluorescence, biochemical; AID 651800; in the data active means inhibition above about 19%;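 further: recombinant mutant TCR 2C K166C tagged with TAMRA read by polarization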
SIAE confirm – confirmation of human SIAE inhibitors. shares compounds with SIAE inh. SIAE FP-Rh activity-based probe, fluorescence polarization. inhibition, % at 9.66 µM. actives 13% (n = 2,300);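 active means mean inhibition of the replicates above the hit cutoff set in the primary screen, cut at about 17% in these data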;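 further: inhibitors lower polarization as more probe stays unbound to SIAE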
Hits are given with their value; 0 = inactive; - = not tested or not shown.

SMILES | Fam108B counter | HTRA1 inhibitor | SIAE inh | ABHD4 inh | PME-1 primary | TCR CD3 inh | SIAE confirm
Nc1ncnc2c1ncn2[C@@H]1O[C@H](C(=O)N[C@@H](CCc2ccccc2)C(=O)N2CCN(C(=O)N3CCOCC3)CC2)[C@@H](O)[C@H]1O | - | - | 69.6 | 0 | - | 0 | 73.3
CC(C)(C)NCCC(O)c1cc(C(F)(F)F)nc2c(C(F)(F)F)cccc12 (configuration not stated) | - | 0 | 77.7 | 0 | - | 0 | 0
COc1ccc2c(c1)c(=O)oc1c(C)c(OCc3ccc(C(=O)O)cc3)ccc12 | 0 | 0 | - | - | 0 | - | -
CCOC(=O)CC[C@@H]1CC[C@]2(CCCN(C(=O)C3CCCC3)C2)O1 | - | - | 0 | 0 | - | - | -
CCOC(=O)c1c(NC(=O)c2ccccc2C(=O)O)sc2c1CCCC2 | 0 | 0 | 0 | 0 | 0 | 0 | -
Cc1[nH]n(-c2ccc(Br)cc2)c(=O)c1/C=N/NC(=O)c1ccccc1 | - | 0 | 17 | 0 | - | 0 | 0
COc1cc(/C=N\NC(=O)c2ccc(-c3ccccc3)cc2)cc(OC)c1O | 0 | 0 | 28 | 0 | 0 | 0 | 0
C/C(C=NNC(=O)CSc1nnc(-c2ccc(Cl)cc2)n1-c1ccc(C)cc1)=C\c1ccccc1 | - | - | 0 | 0 | - | - | -
NNC(=O)c1cc2ccccc2cc1O | 0 | 0 | 18 | 0 | 0 | 0 | 0
CC1=CC(C)(C)Nc2ccc(OC(=O)CN3C(=O)c4cccc5cccc(c45)C3=O)cc21 | 0 | 0 | 19 | 0 | 0 | 0 | 0
CCCCN1CNC(=S)N(c2ccc(C(=O)OCC)cc2)C1 | 0 | 0 | 18 | 0 | 0 | 0 | 0
CN(C)c1ccc(NC(=O)C2C3C=CC(C3)C2C(=O)O)cc1 (configuration not stated) | - | 0 | 23 | 35 | - | 33 | 0
O=C(Nc1ccccc1)c1cn2ccccc2n1 | 0 | 0 | 18 | 0 | 0 | 0 | 0
CC(=O)N1CCC2(CC1)C/C(=N\NC(=S)Nc1ccccc1C)c1cc(O)ccc1O2 | 0 | 0 | 18 | 0 | 0 | 0 | 0
COc1ccc(NC(=O)N(C)C[C@H]2Oc3c(NC(=O)c4ccncc4)cccc3C(=O)N([C@H](C)CO)C[C@@H]2C)cc1 | - | 0 | 22.9 | 0 | - | 0 | 0
COc1ccc2nc(SCC(=O)N(C)CC(=O)Nc3ccc(F)cc3)[nH]c2c1 | 0 | 0 | 18 | 0 | 0 | 0 | 0
O=C(O)/C=C/c1ccc([N+](=O)[O-])o1 | 0 | 0 | 0 | 0 | 0 | 0 | -
Cc1ccc(C(=O)COC(=O)c2cccc(NC(=O)c3ccc([N+](=O)[O-])cc3[N+](=O)[O-])c2)cc1 | 0 | 0 | 21.1 | 0 | 31.8 | 0 | 0
CCOC(=O)/C(C)=N/Nc1nc(-c2ccc(NC(C)=O)cc2)cs1 | 0 | - | 20 | 0 | 0 | 0 | 0
CNC(=S)N(Cc1cccs1)Cc1cc2cc(OC)ccc2[nH]c1=O | 0 | 0 | 42 | 0 | 0 | 0 | 73
CN(CC(=O)Nc1ccc(Cl)c(C(F)(F)F)c1)C(=O)c1ccccc1SCC(=O)N1CCCC1 | - | 0 | 0 | 0 | - | 0 | -
Cc1[nH]n(-c2ccccc2)c(=O)c1/C=N/NC(=O)c1cccc(F)c1 | 0 | 0 | 0 | 0 | 0 | 0 | -
CCOCCCNCC(=O)N1CCN(S(=O)(=O)c2ccc(C)cc2)CC1 | 0 | 0 | 17 | 0 | 0 | 0 | 0
CC(=O)Oc1c2occc2cc2ccc(=O)oc12 | 0 | 0 | 19.7 | 0 | 0 | 0 | 0
O=C(CN1C(=O)NC2(CCCCCCC2)C1=O)NCc1ccccc1Cl | - | 0 | 0 | 0 | 0 | 0 | -
SMILES | Fam108B counter | HTRA1 inhibitor | SIAE inh | ABHD4 inh | PME-1 primary | TCR CD3 inh | SIAE confirm
COc1ccc(N2CCC(CNC(=S)Nc3c(C)cc(C)cc3C)C2)cc1 (configuration not stated) | 0 | 0 | 18 | 0 | 0 | 0 | 0
CC(=O)CC[C@H]1CC[C@]2(CCCN(Cc3nccn3C)C2)O1 | - | - | 0 | 0 | - | - | -
CCCC(=O)N1CCC(O)(c2cccc(F)c2)CC1 | 0 | 0 | 49 | 0 | 0 | 0 | 0
COc1ccc(-n2nnc3c(=O)n(CC(=O)Nc4cc(C)on4)cnc32)cc1OC | 0 | 0 | 24 | 0 | 0 | 0 | 0
COc1cccc(N2CC(C(=O)Nc3nnc(SCC(=O)NCc4ccco4)s3)CC2=O)c1 (configuration not stated) | 0 | 0 | 0 | 0 | 0 | 0 | -
COc1cc(-c2nnc(CSc3nnc(Nc4ccc(Oc5ccccc5)cc4)s3)o2)cc(OC)c1OC | 0 | 0 | 19.4 | 0 | 0 | 0 | 0
CCOc1ccccc1CNn1cnnc1SCC(=O)NC(C)(C)C | - | 0 | 0 | 0 | - | 0 | -
CCCn1c(=O)n(C)c(=O)c2c(SCC(=O)Nc3cc(C)on3)nc(C(C)(C)C)nc21 | - | 0 | 0 | 0 | 0 | 0 | -
COC(=O)C1CN(Cc2cn(CCC3OCCO3)nn2)CCS(=O)(=O)N1Cc1ccc(OC)cc1 (configuration not stated) | - | - | 0 | 0 | - | - | -
O=[N+]([O-])c1ccccc1/C=N/n1c(-c2cccnc2)n[nH]c1=S | 0 | 0 | 17.2 | 0 | 0 | 0 | 0
CCOc1ccc(/C=C2\SC(=O)N(c3ccc(O)cc3)C2=O)cc1OC | 0 | - | - | - | 0 | - | -
COc1ccc(C(=O)O)nc1C | 0 | 0 | 21 | 0 | 0 | 0 | 0
CN1/C(=C/C=C(C#N)C#N)C(C)(C)c2ccccc21 | 0 | 0 | 25 | 0 | 51 | 0 | 81
C=CCN1C(=O)CSC1=Nc1ccc(O)cc1 | 0 | 0 | 0 | 0 | 0 | 0 | -
CCCCCN1CC(=O)N2Cc3[nH]c4ccccc4c3C[C@H]2C1=O | 0 | 0 | 0 | 0 | 0 | 0 | -
O=S(=O)(Nc1ccc(S(=O)(=O)N2CCCC2)cc1)c1ccc(F)cc1F | - | 0 | 0 | 0 | - | 0 | -
Cc1ccc(C(=O)N2CC=C(c3ccccc3)CC2)s1 | 0 | 0 | 19.4 | 0 | 0 | 0 | 0
COc1ccc(NC(=S)Nc2nc(CC(=O)Nc3ccccc3OC)cs2)cc1 | 0 | 0 | 21 | 0 | 0 | 0 | 0
O=[N+]([O-])c1cccc(CN2CCN(c3cccc4[nH]ccc34)CC2)c1 | 0 | 0 | 20 | 0 | 0 | 0 | 0
CCCC1CCC2(CC1)CCC2OC(=S)Nc1cccc(Cl)c1 (configuration not stated) | - | - | 0 | 0 | - | - | -
COC(=O)c1ccccc1-c1ccc(/C=N/NC(=O)c2cc3ccccc3o2)o1 | 0 | 0 | 0 | 0 | 0 | 0 | -
O=C1NC[C@@H](CCCCN2C[C@H](Cc3ccccc3)N(CCC3CCCCC3)C(=O)C2=O)N(CCc2ccc(O)cc2)C1=O | - | - | 0 | 0 | - | 0 | -
